# Rin1-Abl PPI inh: blocks binding of human Rin1 to Abl. TR-FRET Rin1/Abl binding, biochemical. inhibition, % at 7.35 µM. 360,000 compounds, 0.4% hits. AID 588664; in the data active = inhibition above about 5%, passing the limit was not always enough
# Target sequence (P00519 whole entry, looked up): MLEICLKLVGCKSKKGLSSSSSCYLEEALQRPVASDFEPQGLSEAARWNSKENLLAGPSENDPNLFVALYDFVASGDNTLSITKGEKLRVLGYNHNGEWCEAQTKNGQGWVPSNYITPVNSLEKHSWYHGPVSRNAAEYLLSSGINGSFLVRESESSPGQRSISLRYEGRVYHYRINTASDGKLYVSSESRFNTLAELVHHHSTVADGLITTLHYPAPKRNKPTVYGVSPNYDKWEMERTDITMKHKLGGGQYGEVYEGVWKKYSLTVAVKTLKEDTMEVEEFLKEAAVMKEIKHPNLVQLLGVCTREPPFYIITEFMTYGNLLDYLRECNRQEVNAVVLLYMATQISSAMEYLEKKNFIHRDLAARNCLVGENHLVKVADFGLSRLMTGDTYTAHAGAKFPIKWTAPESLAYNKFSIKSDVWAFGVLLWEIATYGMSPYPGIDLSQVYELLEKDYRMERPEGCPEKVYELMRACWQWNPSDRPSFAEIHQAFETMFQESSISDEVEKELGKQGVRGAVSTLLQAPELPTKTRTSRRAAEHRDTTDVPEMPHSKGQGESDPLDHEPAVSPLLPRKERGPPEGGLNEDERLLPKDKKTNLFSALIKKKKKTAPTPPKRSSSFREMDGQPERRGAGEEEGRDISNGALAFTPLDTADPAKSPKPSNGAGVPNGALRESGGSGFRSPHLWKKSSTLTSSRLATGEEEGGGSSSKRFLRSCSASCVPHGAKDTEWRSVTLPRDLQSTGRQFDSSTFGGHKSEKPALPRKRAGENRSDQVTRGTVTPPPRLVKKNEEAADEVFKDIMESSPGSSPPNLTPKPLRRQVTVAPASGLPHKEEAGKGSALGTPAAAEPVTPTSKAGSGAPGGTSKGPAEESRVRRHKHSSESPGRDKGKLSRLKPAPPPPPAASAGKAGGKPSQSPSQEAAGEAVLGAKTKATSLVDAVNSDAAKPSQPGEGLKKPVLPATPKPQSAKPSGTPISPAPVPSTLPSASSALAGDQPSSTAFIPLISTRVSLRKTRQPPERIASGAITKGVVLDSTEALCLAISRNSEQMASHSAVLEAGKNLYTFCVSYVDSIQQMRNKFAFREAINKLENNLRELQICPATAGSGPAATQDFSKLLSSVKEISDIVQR
# Target sequence (Q13671 whole entry, looked up): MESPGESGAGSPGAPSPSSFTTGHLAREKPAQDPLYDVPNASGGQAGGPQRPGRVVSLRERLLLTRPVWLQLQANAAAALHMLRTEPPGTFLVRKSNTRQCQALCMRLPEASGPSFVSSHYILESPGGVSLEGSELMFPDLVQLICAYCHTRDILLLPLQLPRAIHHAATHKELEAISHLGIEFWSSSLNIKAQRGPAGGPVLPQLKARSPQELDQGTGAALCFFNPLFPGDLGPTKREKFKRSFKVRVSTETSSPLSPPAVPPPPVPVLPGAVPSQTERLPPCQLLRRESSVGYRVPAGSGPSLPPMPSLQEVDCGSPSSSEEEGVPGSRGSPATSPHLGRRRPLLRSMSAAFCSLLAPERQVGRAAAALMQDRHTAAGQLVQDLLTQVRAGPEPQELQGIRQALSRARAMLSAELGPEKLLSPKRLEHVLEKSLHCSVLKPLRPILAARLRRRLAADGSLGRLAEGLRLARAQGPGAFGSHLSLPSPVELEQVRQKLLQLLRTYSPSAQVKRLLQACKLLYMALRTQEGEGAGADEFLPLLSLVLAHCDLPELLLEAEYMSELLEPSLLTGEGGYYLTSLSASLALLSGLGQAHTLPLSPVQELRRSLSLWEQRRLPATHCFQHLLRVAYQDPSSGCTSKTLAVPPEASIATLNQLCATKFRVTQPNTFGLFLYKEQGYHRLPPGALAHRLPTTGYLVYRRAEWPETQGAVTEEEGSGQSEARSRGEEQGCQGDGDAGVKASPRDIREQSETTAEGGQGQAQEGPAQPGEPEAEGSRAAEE
# Myeloid diff MLP: compounds promoting myeloid differentiation; calls only at 10 µM; 360,000 compounds, 1% hits; AID 624256; ER-HoxA9 myeloid progenitors, lysozyme-GFP differentiation, flow cytometry;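 active = normalized GFP-positive differentiation at or above the plate's own cutoff, the solvent-only control mean plus 3 SD; inconclusive = no clear call, values can overlap the other calls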;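 note: cells exposed to compound for four days before flow analysis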
# Rce1 inh: yeast Ras-converting enzyme inhibition; Q03530; yeast membranes, quenched prenylated peptide cleavage fluorescence; calls only; 290,000 compounds, 0.27% hits;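 active = fall in fluorescence gain of 50% or more versus controls, with final raw signal at or below 3038400; inconclusive = same 50% fall but final raw signal above 3038400; inactive = fall in fluorescence gain under 50%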
# T cell modulator: modulates CD8 T cell binding to vesicles | 2C CD8+ T cell-vesicle binding, flow cytometry; stronger effect = lower value | response (vesicle binding), % at 7 µM | 330,000 compounds, 0.068% hits | AID 2052;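 active = response, share of CD8 T cells binding vesicles, and their 90th percentile fluorescence all below set limits, cut at about 80% in these data, passing the limit was not always enough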;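 note: values below 100% mean blocked vesicle binding to the CD8+ T cells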
#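 incubation = binding step 1.5 h, 37 °C, antibody labelling 20 min, ice | test system = 2C mouse CD8+ T cells | read-out basis = percent CD8+ FL2 mean versus row control | controls = Peptide-free naked vesicles (low) and QL9 vesicles with 0.7% DMSO vehicle (high) | detection = flow cytometry of vesicle-bound cells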
# SKN-1 block: blocks SKN-1 activity in C. elegans. C. elegans VP596 Pgst-4::GFP/RFP ratio, acrylamide-induced, 24 h. inhibition, % at 21.8 µM. 360,000 compounds, 0.49% hits. AID 624304;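 active = interference check ratio from 0.5 to 1.5 plus GFP to RFP signal ratio inhibition reaching or exceeding a fixed threshold, cut at about 30% in these data, passing the limit was not always enough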
# GRK2 aptamer HTS: human GRK2 inhibition via aptamer displacement; P25098; bead flow cytometry, FAM-aptamer displacement from GRK2; inhibition of aptamer binding, % at 10 µM; 330,000 compounds, 0.59% hits;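 active = inhibition of aptamer binding above 40%, roughly 3 SD of noise, on plates passing a quality check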;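 note: median bead fluorescence of bound FAM aptamer so fluorescent compounds give negative values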
# GRK2 inh confirm: human GRK2 inhibition confirmation, cherry pick 1; shares compounds with GRK2 aptamer HTS; bead-bound GRK2, FAM-aptamer displacement, flow cytometry; aptamer displacement, % at 10 µM; 2,000 compounds, 4% hits;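 active = aptamer displacement above 40%, near three times the noise of non-fluorescent compounds, on plates passing quality checks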;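 note: negative values mostly reflect intrinsic compound fluorescence rather than true enhancement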
# Aptamer quench 1: counter-screen for GRK2 aptamer inhibitors: fluorescent aptamer quenchers | fluorescence change (kMESF span), kMESF (concentration not given with the values) | AID 504521 | 110 tested, under 10 active | shares compounds with GRK2 aptamer HTS | Fluorescent RNA aptamer beads, quenching, flow cytometry; stronger effect = higher value;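 active = compounds whose bead fluorescence drops by more than 37 kMESF across the dose range, marking them as dye quenchers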
# FAM quench CP1: aptamer fluorescence quenching in GRK2 counter-screen | AID 504580 | shares compounds with GRK2 aptamer HTS | Carboxyfluorescein RNA aptamer on beads, flow cytometry quenching; stronger effect = lower value | 2,000 tested, under 10 active | fluorescence response (% of DMSO), % at 10 µM;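 active = compounds that quench the bead-bound fluorescent RNA probe, cutting fluorescence to under half of the solvent control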;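 note: counterscreen run without GRK2 so only probe quenching by compound is measured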
# GRK2 confirm 2: confirmation of human GRK2 inhibitors binding RNA aptamer site. shares compounds with GRK2 aptamer HTS. bead-bound GRK2, FAM-aptamer displacement, flow cytometry. inhibition of aptamer binding, % at 10 µM. 360 tested, under 10 active. AID 504782;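 active = inhibition of aptamer binding above 40%, about triple the noise seen with nonglowing compounds, on plates passing quality control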;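 note: negative values mostly come from compounds that fluoresce themselves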
# FAM quench CP2: aptamer fluorescence quenching in GRK2 counter-screen | shares compounds with GRK2 aptamer HTS | carboxyfluorescein RNA aptamer beads, flow cytometry quenching; stronger effect = lower value | fluorescence response vs DMSO, % at 10 µM | 360 tested, under 10 active | AID 588494;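 active = response vs DMSO under 50%, meaning signal dropped by over half, treated as fluorescence quencher; inconclusive = no clear call, values can overlap the other calls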;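 note: labelled aptamer on streptavidin beads without GRK2 as a quench counter-screen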
# Numbers stand for hits; - = inactive; ? = inconclusive; . = not tested or not shown; + = active, no number. Only some compounds are listed: those with a hit (about 2.6% of all), similar ones and a draw of the others.
SMILES,Rin1-Abl PPI inh,Myeloid diff MLP,Rce1 inh,T cell modulator,SKN-1 block,GRK2 aptamer HTS,GRK2 inh confirm,FAM quench CP1,others
O=C(Nc1ccc(F)cc1)N1CCN(c2ncccn2)CC1,-,-,-,-,-,94,-,-,
COc1ccc(-c2c(C#CC(C)(C)O)c3ccccc3n2C)cc1,-,-,.,-,-,94,.,.,GRK2 confirm 2=-;FAM quench CP2=-
CN(C(=O)NC1CCCCC1)[C@H]1C[C@H]2c3[nH]c4ccccc4c3CCN2C(=O)[C@H]1CO,-,-,.,.,-,.,.,.,
Cc1cccc(NS(=O)(=O)c2cc(OCC(N)=O)c(C)cc2Cl)c1,-,-,-,-,-,-,.,.,
COc1ccc2c(c1)c(=O)oc1cc(OCC(=O)N3CCC(C)CC3)ccc12,-,-,-,-,-,47,-,-,
CC1CCN(c2ccc([N+](=O)[O-])cn2)CC1,-,-,-,-,-,55.0,.,.,GRK2 confirm 2=-;FAM quench CP2=-
COc1ccc(NC(=O)COC(=O)c2c3c(nc4ccccc24)CCCC3)cc1,-,-,-,-,-,-,.,.,
O=C(Nn1cnnc1)c1cc(Br)ccc1Cl,-,-,.,-,-,53,-,-,
Cc1ccc(-c2noc(-c3cc(C(C)(C)C)nn3Cc3ccccc3)n2)cc1,-,-,-,-,-,-,.,.,
O=[N+]([O-])c1ccc(CN2CCOCCOCCOCC2)cc1,-,-,-,-,-,-,.,.,
COc1ccc2cc(C#N)c(SCC(=O)NNC(=O)Cc3ccccc3)nc2c1,-,-,-,-,-,-,.,.,
CC1CN(Cc2ccccc2)c2nc3c(c(=O)[nH]c(=O)n3C)n2C1 (centres undefined),-,-,-,-,-,-,.,.,
COc1ccc(O)c(/C=N/NC(=O)c2cc(=O)[nH]c3ccccc23)c1,-,-,-,-,-,68,-,-,
CCCC(=O)NC1=C(C#N)C2(CCCC2)Cc2ccccc21,-,-,-,.,-,58.0,-,-,
c1ccc(-c2ccc(OCCCn3cncn3)cc2)cc1,-,-,.,-,-,-,.,.,
CC1=C(/C=C/C(C)=N\NC(=O)c2ccncc2)C(C)(C)CCC1,-,-,-,-,-,-,.,.,
CN1CCCC1CCNc1ccc2c(=O)c3ccccc3oc2c1 (centres undefined),-,-,?,-,-,-,.,.,
Cc1oc(-c2ccccc2)nc1CS(=O)CC(=O)NC1CCCCCC1 (centres undefined),-,-,-,-,-,-,.,.,
c1cnc2ccc3ncccc3c2c1,-,-,-,-,-,-,.,.,
C=C1/C=C(\C)C(C)(O)CC(O)CC(=O)C(O)C(O)C(C)CC(C)OC(=O)/C(C)=C/CC/C=C/C(OC)C(O)CC(C)C1 (centres undefined),-,-,.,-,-,-,.,.,
COc1ccc(/C(O)=C2/C(=O)C(=O)N(CCN(C)C)C2c2ccc(OC)c(OC)c2)c(C)c1 (centres undefined),-,-,-,-,-,71.0,-,-,
O=c1nc(Nc2ccc(Br)cc2)sc2ccc([N+](=O)[O-])cc12,-,-,-,-,-,42.0,-,-,
Cc1ccc(OCC(=O)c2c(N)n(C)c(=O)n(C)c2=O)c([N+](=O)[O-])n1,-,-,.,-,-,77,60,-,Aptamer quench 1=-
COc1cc(NS(=O)(=O)c2ccc3c(c2)C(C)(C)C(=O)N3C)cc(OC)c1,-,-,-,-,-,44,-,-,
COc1cccc(C2=NOC(C(=O)Nc3ccc(OC)c(OC)c3)C2)c1 (centres undefined),-,-,-,-,-,-,.,.,
SMILES,Rin1-Abl PPI inh,Myeloid diff MLP,Rce1 inh,T cell modulator,SKN-1 block,GRK2 aptamer HTS,GRK2 inh confirm,FAM quench CP1,others
COc1cccc(OC)c1C(=O)Nc1ccc(N2CCCC2)cc1,-,-,-,-,-,100.0,-,-,
CN(CCc1ccccc1)C(C(=O)Nc1ccc2c(c1)OCCO2)c1ccnc2ccccc12 (centres undefined),-,-,.,.,-,.,.,.,
Cc1cccc(C)c1NC(=O)CN1C(=O)C2CC=CCC2C1=O (centres undefined),-,-,.,-,-,-,.,.,
COc1ccccc1CNS(=O)(=O)c1ccc2[nH]cc(C(=O)O)c(=O)c2c1,-,-,-,-,-,59.0,55.6,-,Aptamer quench 1=-
COc1cc(OC)c(OC)cc1/C=N/NC(=O)CSc1ccccc1F,-,-,-,-,-,90.0,-,-,
COC(=O)\C(C(C)=O)=C(/C=C/C=C/C=C/N(C)C)N(C)C,-,-,-,-,-,71.0,-,-,
O=C(COC(=O)COc1cccc(Br)c1)NCc1ccc2c(c1)OCO2,-,-,.,-,-,-,.,.,
CCn1nc(NC(=O)C(C)(C)C)c2cc3cccc(C)c3nc21,-,-,-,-,-,50,-,-,
O=C(O)c1ccccc1-c1c2cc(I)c(=O)c(I)c-2oc2c(I)c(O)c(I)cc12,-,?,.,-,-,61.0,80.1,-,Aptamer quench 1=-
CS(=O)(=O)c1cccc(NC(=O)CSc2nnc3n2CCCCC3)c1,-,-,.,-,-,-,.,.,
CCN(C(=O)C(C)N1C(=O)/C(=C/c2ccco2)SC1=S)C1CCS(=O)(=O)C1 (centres undefined),-,?,-,-,-,42.0,-,-,
COC(=O)CN(c1cccc(C)c1)S(=O)(=O)c1ccccc1,-,-,-,-,-,-,.,.,
Cc1noc(/C=C/N(C)C)c1S(=O)(=O)N1CCCC(C(=O)NCc2ccccc2Cl)C1 (centres undefined),-,-,-,-,-,-,-,-,
COc1ccc(N=C2O/C(=C/c3sc(=S)n(CC4CCCO4)c3O)N=C2C#N)cc1 (centres undefined),-,-,-,-,-,-,.,.,
Cc1nc(Oc2cccc(Cl)c2)c2oc3ccccc3c2n1,-,-,-,-,-,41,-,-,
CCN(Cc1cnn(C)c1)C(=O)c1ccc2nc(Cc3ccccc3F)oc2c1,-,-,.,.,-,.,.,.,
Cc1ccc(NC(=O)CSC2=C(C#N)C(c3ccco3)C3=C(CCCC3=O)N2)cc1 (centres undefined),-,-,-,-,-,57.0,-,-,
COC(=O)c1c(NC(=O)C(C)(C)C)csc1C,-,-,-,-,-,-,.,.,
O=c1c2c(ncn2C2CCCC2)n(Cc2ccccc2)c(=O)n1CCOc1ccc(Br)cc1,-,-,-,-,-,100.0,.,.,GRK2 confirm 2=-;FAM quench CP2=-
Nc1nc(=S)c2[nH]cnc2[nH]1,-,?,.,-,-,-,.,.,
CC(CNc1ccccc1O)C(=O)O (centres undefined),-,-,-,-,-,62.0,.,.,GRK2 confirm 2=-;FAM quench CP2=-
CCN(CC)CC(=O)Nc1ccc(-c2nc3cc(NC(=O)CN(CC)CC)ccc3o2)cc1,-,-,-,-,-,-,.,.,

# Compound activity deposited in PubChem by several laboratories.
